Source: ChEMBL document CHEMBL1126550, “Nanomolar-affinity, non-peptide oxytocin receptor antagonists” (J Med Chem, 1993)

Key:
Oxytocin receptor = biological target: T1, Oxytocin receptor (Rattus norvegicus, UniProt P70536); assay: Inhibition of radioligand [3H]oxytocin binding at the oxytocin (OT) receptor in rat uterine tissue
T1 sequence (P70536 whole entry): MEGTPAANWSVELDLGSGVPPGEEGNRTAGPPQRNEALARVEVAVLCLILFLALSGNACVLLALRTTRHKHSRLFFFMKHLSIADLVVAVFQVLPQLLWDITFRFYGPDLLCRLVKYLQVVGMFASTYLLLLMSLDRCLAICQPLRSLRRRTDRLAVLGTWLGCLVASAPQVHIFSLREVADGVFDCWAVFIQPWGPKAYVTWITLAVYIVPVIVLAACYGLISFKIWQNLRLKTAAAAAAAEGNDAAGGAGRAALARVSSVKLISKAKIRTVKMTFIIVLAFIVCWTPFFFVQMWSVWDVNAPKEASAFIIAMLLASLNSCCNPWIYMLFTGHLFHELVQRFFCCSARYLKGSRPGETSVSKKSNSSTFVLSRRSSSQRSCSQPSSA
Summary of the method: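 Uteri taken from rats given diethylstilbestrol dipropionate (0.3 mg/kg ip, 18–24 h before), crude membranes. 1 nM [3H]OT (30–60 Ci/mmol), equilibrium 60 min at 22 °C in 50 mM Tris-HCl, 5 mM MgCl2, 0.1% BSA, pH 7.4. Nonspecific binding with 1 mM unlabeled OT. Filtered on glass fiber. Initial single-concentration screen, then IC50 from seven concentrations by linear regression.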

Vasopressin V1 receptor = Vasopressin V1 receptor (Rattus norvegicus, UniProt P48974+P30560); assay: Inhibition of radioligand [3H]AVP binding to the vasopressin V1 receptor in rat liver tissue
Summary of the method: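 Crude membranes from male rat liver (V1 sites) competed with 1 nM [3H]AVP (80–90 Ci/mmol). Equilibrium 30 min, 30 °C, buffer 100 mM Tris-HCl, 5 mM MgCl2, 0.1% BSA, 50 μM PMSF, 50 μg/mL bacitracin, pH 8.0. 10 μM unlabeled AVP for nonspecific binding. Filtration through glass-fiber filters. IC50 from linear regression over seven concentrations.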

Vasopressin V2 receptor = Vasopressin V2 receptor (Rattus norvegicus, UniProt Q00788); assay: Inhibition of radioligand [3H]-AVP binding to the vasopressin V2 receptor in rat kidney tissue
Sequence of Vasopressin V2 receptor (Q00788 whole entry): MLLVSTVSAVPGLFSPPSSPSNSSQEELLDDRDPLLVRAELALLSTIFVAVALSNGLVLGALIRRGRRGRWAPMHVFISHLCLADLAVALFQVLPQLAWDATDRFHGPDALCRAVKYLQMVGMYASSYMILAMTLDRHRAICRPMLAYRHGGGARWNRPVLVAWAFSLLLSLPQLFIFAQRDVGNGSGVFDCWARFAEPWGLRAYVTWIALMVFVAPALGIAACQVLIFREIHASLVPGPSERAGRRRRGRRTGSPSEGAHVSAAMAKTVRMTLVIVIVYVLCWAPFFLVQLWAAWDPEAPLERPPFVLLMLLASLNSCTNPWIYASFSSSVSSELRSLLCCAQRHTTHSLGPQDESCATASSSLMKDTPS
Summary of the method: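 [3H]AVP (80–90 Ci/mmol) at 2 nM competed on crude membranes from male rat kidney medulla (V2 sites). Equilibrium 30 min at 30 °C in 100 mM Tris-HCl, 5 mM MgCl2, 0.1% BSA, 50 μM PMSF, 50 μg/mL bacitracin, pH 8.0. Nonspecific binding with 10 μM unlabeled AVP. Glass-fiber filtration. IC50 by linear regression of % inhibition vs log concentration, seven concentrations.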

Row | IC50 (Oxytocin receptor) | IC50 (Vasopressin V1 receptor) | IC50 (Vasopressin V2 receptor) | Structure (SMILES)
1 | 6.3 nM | 490 nM | 1800 nM | CC1(C)[C@@H]2CC[C@@]1(CS(=O)(=O)N1CCC3(CCc4ccccc43)CC1)[C@@H](NC(=O)[C@H](CCC(N)=O)NC(=O)CCN)C2
2 | 150 nM | > 3000 nM | > 3000 nM | Cc1[nH]cnc1C(=O)N[C@H]1C[C@H]2CC[C@]1(CS(=O)(=O)N1CCC3(CCc4ccccc43)CC1)C2(C)C
3 | 20 nM | 500 nM | 3200 nM | CC1(C)[C@@H]2CC[C@@]1(CS(=O)(=O)N1CCC3(CCc4ccccc43)CC1)[C@@H](N1C(=O)C3CC(O)CN3C1=O)C2 (some centres not stated)
4 | 45 nM | > 300 nM | > 3000 nM | CC1(C)[C@@H]2CC[C@@]1(CS(=O)(=O)N1CCC3(C=Cc4ccccc43)CC1)[C@@](O)(CNC(=O)Cc1c[nH]cn1)C2
5 | 81 nM | 830 nM | 4700 nM | CC1(C)[C@@H]2CC[C@@]1(CS(=O)(=O)N1CCC3(C=Cc4ccccc43)CC1)[C@@](O)(CNC(=O)Cc1ccccn1)C2
6 | 6500 nM | > 10000 nM | > 10000 nM | CC1(C)[C@@H]2CC[C@@]1(CS(=O)(=O)N1CCC3(CCc4ccccc43)CC1)[C@H](N)C2
7 | 170 nM | > 3000 nM | > 3000 nM | CC1(C)[C@@H]2CC[C@@]1(CS(=O)(=O)N1CCC3(CCc4ccccc43)CC1)[C@@H](NC(=O)Cc1csc(N)n1)C2
8 | 180 nM | 1100 nM | 3600 nM | CC1(C)[C@@H]2CC[C@@]1(CS(=O)(=O)N1CCC3(C=Cc4ccccc43)CC1)[C@@](O)(CNC(=O)c1ccccn1)C2
9 | 2.6 nM | 110 nM | 660 nM | CC1(C)[C@@H]2CC[C@@]1(CS(=O)(=O)N1CCC3(CCc4ccccc43)CC1)[C@@H](N1C(=O)NC(CCS(C)(=O)=O)C1=O)C2 (some centres not stated)
10 | > 1000 nM | > 10000 nM | > 10000 nM | CC1(C)[C@@H]2CC[C@@]1(CS(=O)(=O)N1CCC3(C=Cc4ccccc43)CC1)C1(CNC(=O)O1)C2 (some centres not stated)
11 | 110 nM | 3700 nM | 9200 nM | CC1(C)[C@@H]2CC[C@@]1(CS(=O)(=O)N1CCC3(C=Cc4ccccc43)CC1)[C@@](O)(CNC(=O)C(N)CCS(C)(=O)=O)C2 (some centres not stated)
12 | 1.2 nM | 440 nM | 280 nM | CC1(C)[C@@H]2CC[C@@]1(CS(=O)(=O)N1CCC3(CCc4ccccc43)CC1)[C@@H](NC(=O)C(CCS(C)(=O)=O)NC(=O)Cc1c[nH]cn1)C2 (some centres not stated)
13 | 40 nM | 1100 nM | 3000 nM | CC1(C)[C@@H]2CC[C@@]1(CS(=O)(=O)N1CCC3(CCc4ccccc43)CC1)[C@](O)(CNC(=O)C(N)CS(C)(=O)=O)C2 (some centres not stated)
14 | 10000 nM | 100000 nM | 100000 nM | CC1(C)[C@@H]2CC[C@@]1(CS(=O)(=O)N1CCC3(C=Cc4ccccc43)CC1)[C@](O)(CN)C2
15 | 190 nM | > 1000 nM | > 10000 nM | CC1(C)[C@@H]2CC[C@@]1(CS(=O)(=O)N1CCC3(CCc4ccccc43)CC1)[C@@H](NC(=O)c1ccncc1)C2
16 | 110 nM | > 300 nM | 5100 nM | CC1(C)[C@@H]2CC[C@@]1(CS(=O)(=O)N1CCC3(C=Cc4ccccc43)CC1)[C@@](O)(CNC(=O)C1CCCNC1)C2 (some centres not stated)
17 | 30000 nM | > 10000 nM | > 10000 nM | CC1(C)[C@@H]2CC[C@@]1(CS(=O)(=O)N1CCC3(CCc4ccccc43)CC1)[C@@H](N)C2
18 | 12000 nM | > 10000 nM | > 10000 nM | CC1(C)[C@@H]2CC[C@@]1(CS(=O)(=O)N1CCC3(CCc4ccccc43)CC1)[C@@H](NC(=O)C[C@]13C[C@H]4C[C@H](C[C@H](C4)C1)C3)C2
19 | 79 nM | > 1000 nM | > 1000 nM | CC1(C)[C@@H]2CC[C@@]1(CS(=O)(=O)N1CCC3(C=Cc4ccccc43)CC1)[C@@](O)(CCNC(=O)c1ccncc1)C2

Row | IC50 (Oxytocin receptor) | IC50 (Vasopressin V1 receptor) | IC50 (Vasopressin V2 receptor) | Structure (SMILES)
20 | 170 nM | 950 nM | 18000 nM | CC1(C)[C@@H]2CC[C@@]1(CS(=O)(=O)N1CCC3(C=Cc4ccccc43)CC1)[C@@](O)(CNC(=O)NC1CCCCC1)C2
21 | 10000 nM | > 3000 nM | > 3000 nM | CC1(C)[C@H]2CC[C@]1(CS(=O)(=O)N1CCC3(CCc4ccccc43)CC1)[C@@H](NC(=O)Cc1c[nH]cn1)C2
22 | 45 nM | 2300 nM | 13000 nM | CCC(C)(C)C(=O)NCC[C@@]1(O)C[C@H]2CC[C@]1(CS(=O)(=O)N1CCC3(C=Cc4ccccc43)CC1)C2(C)C
23 | 16 nM | 700 nM | 1900 nM | CC1(C)[C@@H]2CC[C@@]1(CS(=O)(=O)N1CCC3(CCc4ccccc43)CC1)[C@@H](NC(=O)N(CCc1c[nH]cn1)CCS(C)(=O)=O)C2
24 | 0.7 nM | 1200 nM | 490 nM | Cn1cnc(CC(=O)NC(CCS(C)(=O)=O)C(=O)N[C@H]2C[C@H]3CC[C@]2(CS(=O)(=O)N2CCC4(CCc5ccccc54)CC2)C3(C)C)c1 (some centres not stated)
25 | 30 nM | 710 nM | 5200 nM | CC1(C)[C@@H]2CC[C@@]1(CS(=O)(=O)N1CCC3(CCc4ccccc43)CC1)[C@@H](NC(=O)CCC1CCCNC1)C2 (some centres not stated)
26 | 150 nM | 3000 nM | > 3000 nM | CC1(C)[C@@H]2CC[C@@]1(CS(=O)(=O)N1CCC3(CCc4ccccc43)CC1)[C@@](O)(CN1CCCC1=O)C2
27 | 2.3 nM | > 300 nM | > 300 nM | Cn1cncc1CC(=O)N[C@@H](CCC(N)=O)C(=O)N[C@H]1C[C@H]2CC[C@]1(CS(=O)(=O)N1CCC3(CCc4ccccc43)CC1)C2(C)C
28 | 240 nM | 16000 nM | 13000 nM | CCOC(=O)CCC(=O)N[C@H]1C[C@H]2CC[C@]1(CS(=O)(=O)N1CCC3(CCc4ccccc43)CC1)C2(C)C
29 | 460 nM | > 3000 nM | > 3000 nM | CC1(C)[C@@H]2CC[C@@]1(CS(=O)(=O)N1CCC3(CCc4ccccc43)CC1)[C@@H](NC(N)=O)C2
30 | 800 nM | 78000 nM | 70000 nM | CC1(C)[C@@H]2CC[C@@]1(CS(=O)(=O)N1CCC3(C=Cc4ccccc43)CC1)[C@@](O)(CC(=O)O)C2
31 | 650 nM | 10000 nM | > 10000 nM | CC1(C)[C@@H]2CC[C@@]1(CS(=O)(=O)N1CCC3(C=Cc4ccccc43)CC1)/C(=N\O)C2
32 | 13 nM | 770 nM | 2400 nM | CC1(C)[C@@H]2CC[C@@]1(CS(=O)(=O)N1CCC3(CCc4ccccc43)CC1)[C@@H](N1C(=O)CC(CC(=O)Nc3nn[nH]n3)C1=O)C2 (some centres not stated)
33 | 68 nM | 4700 nM | 14000 nM | CC1(C)[C@@H]2CC[C@@]1(CS(=O)(=O)N1CCC3(CCc4ccccc43)CC1)[C@@H](NC(=O)NCCc1c[nH]cn1)C2
34 | 150 nM | 2700 nM | 30000 nM | CC(=O)NCC[C@@]1(O)C[C@H]2CC[C@]1(CS(=O)(=O)N1CCC3(C=Cc4ccccc43)CC1)C2(C)C
35 | 650 nM | 10000 nM | > 10000 nM | CC1(C)[C@@H]2CC[C@@]1(CS(=O)(=O)N1CCC3(CCc4ccccc43)CC1)[C@@H](NC(=O)C1CCCCC1)C2
36 | 250 nM | 2700 nM | 46000 nM | CC1(C)[C@@H]2CC[C@@]1(CS(=O)(=O)N1CCC3(CCc4ccccc43)CC1)[C@@H](NC(=O)Cc1ccccc1)C2
37 | 49 nM | 2000 nM | 4400 nM | CC1(C)[C@@H]2CC[C@@]1(CS(=O)(=O)N1CCC3(CCc4ccccc43)CC1)[C@@H](N1C(=O)CN(Cc3nn[nH]n3)C1=O)C2
38 | 15 nM | 580 nM | 1500 nM | CC1(C)[C@@H]2CC[C@@]1(CS(=O)(=O)N1CCC3(CCc4ccccc43)CC1)[C@@H](N1C(=O)NC(Cc3c[nH]cn3)C1=O)C2 (mixture of isomers)

Row | Structure (SMILES) | IC50 (Oxytocin receptor) | IC50 (Vasopressin V1 receptor) | IC50 (Vasopressin V2 receptor)
39 | CC1(C)[C@@H]2CC[C@@]1(CS(=O)(=O)N1CCC3(CCc4ccccc43)CC1)[C@@H](NC(=O)NC1CN3CCC1CC3)C2 (single isomer, unassigned; isomer A) | 47 nM | 1700 nM | 8700 nM
